{
  "source": "paper PMC6988732",
  "about": "(The Biochemical journal, 2013)",
  "key": {"PKCθC1B W253G": {"target": "T1, PKCθC1B W253G (Mus musculus, UniProt Q02111, W253G)", "T1 sequence (Q02111 232-281 W253G)": "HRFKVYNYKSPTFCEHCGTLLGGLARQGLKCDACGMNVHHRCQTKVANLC", "assay": "[3H]PDBu binding assay"}, "PKCδC1B": {"tested_on": "PKCδC1B", "conditions": "cited from earlier work"}, "PKCδC1B L254G": {"tested_on": "PKCδC1B L254G", "conditions": "PKCδC1B mutant homologous to L255G; ref Supplementary Table S1; cited from earlier work"}, "PKCδC1B W252K": {"tested_on": "PKCδC1B W252K", "conditions": "cited from earlier work"}, "PKCθC1B wild-type": {"target": "T2, PKCθC1B wild-type (Mus musculus, UniProt Q02111)", "T2 sequence (Q02111 232-281)": "T1 sequence (Q02111 232-281 W253G) with G22W", "assay": "[3H]PDBu binding assay", "in_short": "(§1)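 GST-cleaved mouse PKCθ C1B (residues 232–281), E. coli-expressed, affinity/gel-filtration purified. PEG-precipitation [3H]PDBu binding; Kd from saturable plus linear non-specific fit. Ki: [3H]PDBu at 2–5-fold each construct's Kd, DOG or SAG 1–100000 nM, dried from chloroform with phospholipid, sonicated. PS dependence: total phospholipid 100 μg/ml, PS 0–100%, remainder PC, relative to 100% PS. Means ± S.E.M., three independent experiments.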"}, "PKCθC1B Y239A": {"target": "T3, PKCθC1B Y239A (Mus musculus, UniProt Q02111, Y239A)", "T3 sequence (Q02111 232-281 Y239A)": "T1 sequence (Q02111 232-281 W253G) with Y8A, G22W", "assay": "[3H]PDBu binding assay", "in_short": "as §1"}, "PKCδC1B W252G": {"tested_on": "PKCδC1B W252G", "conditions": "PKCδC1B mutant homologous to W253G; ref Supplementary Table S1; cited from earlier work"}, "PKCδC1B L255D": {"tested_on": "PKCδC1B L255D", "conditions": "in the presence or absence of PS; cited from earlier work"}, "PKCδC1B L250K": {"tested_on": "PKCδC1B L250K", "conditions": "cited from earlier work"}, "PKCδC1B Y238G": {"tested_on": "PKCδC1B Y238G", "conditions": "PKCδC1B mutant homologous to Y239A; ref Supplementary Table S1; cited from earlier work"}, "PKCθC1B L255G": {"target": "T4, PKCθC1B L255G (Mus musculus, UniProt Q02111, L255G)", "T4 sequence (Q02111 232-281 L255G)": "T1 sequence (Q02111 232-281 W253G) with G22W, L24G", "assay": "[3H]PDBu binding assay", "in_short": "as §1"}, "PKCδC1B L250D": {"tested_on": "PKCδC1B L250D", "conditions": "in the presence or absence of PS; cited from earlier work"}, "PKCδC1B L255K": {"tested_on": "PKCδC1B L255K", "conditions": "cited from earlier work"}, "PKCθC1B Q258G": {"target": "T5, PKCθC1B Q258G (Mus musculus, UniProt Q02111, Q258G)", "T5 sequence (Q02111 232-281 Q258G)": "T1 sequence (Q02111 232-281 W253G) with G22W, Q27G", "assay": "[3H]PDBu binding assay", "in_short": "as §1"}, "PKCθC1B T243A": {"target": "T6, PKCθC1B T243A (Mus musculus, UniProt Q02111, T243A)", "T6 sequence (Q02111 232-281 T243A)": "T1 sequence (Q02111 232-281 W253G) with T12A, G22W", "assay": "[3H]PDBu binding assay", "in_short": "as §1"}, "PKCδC1B L250R": {"tested_on": "PKCδC1B L250R", "conditions": "cited from earlier work"}},
  "note": "Positions count from the first letter of the chain named. Several values for one entry are separate records, joined by “and”; a condition that tells them apart may be missing. Identical values can stand only once. Like-named read-outs stand apart in the source and are kept apart here.",
  "data": [
    {"smiles": "CCCC(=O)O[C@@H]1[C@@H](C)[C@@]2(O)[C@@H](C=C(CO)C[C@]3(O)C(=O)C(C)=C[C@@H]23)[C@@H]2C(C)(C)[C@]12OC(=O)CCC", "note": "[PDBu, phorbol 12,13-dibutyrate]", "values": [
      {"measurement": "PDBu binding at 50% PS relative to the level at 100% PS", "setting": "PKCθC1B W253G; PS/PC mixture, total phospholipid 100 μg/ml, W253G", "value": 59.3, "unit": "%"},
      {"measurement": "reduction in binding affinity compared with the wild-type", "setting": "PKCθC1B W253G; W253G vs wild-type PKCθC1B (Kd for PDBu, Ki for DOG/SAG)", "value": "7.56 fold and 8 fold"},
      {"measurement": "Kd", "setting": "PKCθC1B W253G; read-out: PDBu Kd, PKCθ C1B W253G, mean ± S.E.M.", "value": "2.95 ± 0.19", "unit": "nM"},
      {"measurement": "activity at 50% PS", "setting": "PKCδC1B", "value": "approximately 100%"},
      {"measurement": "reduction in affinity for PDBu compared with the wild-type", "setting": "PKCδC1B L254G", "value": "> 1000", "unit": "fold"},
      {"measurement": "activity at 50% PS as percent of the maximum activity", "setting": "PKCδC1B W252K; 50% PS", "value": "approximately 55%"},
      {"measurement": "binding affinity compared with the wild-type", "setting": "PKCδC1B W252K; in the absence of the PS", "value": "remained almost the same"},
      {"measurement": "effect on PDBu binding compared with the wild-type", "setting": "PKCδC1B W252K; in the presence of PS", "value": 3, "unit": "fold"},
      {"measurement": "[3H]PDBu binding at 5% PS", "setting": "PKCθC1B wild-type; 5% PS in PS/PC, relative to binding at 100% PS", "value": "Approximately 30%"},
      {"measurement": "[3H]PDBu binding in 100% PC", "setting": "PKCθC1B wild-type; 100% PC (0% PS)", "value": "essentially no binding"},
      {"measurement": "PDBu binding at 50% PS relative to the level at 100% PS", "setting": "PKCθC1B wild-type; PS/PC mixture, total phospholipid 100 μg/ml, PKCθC1B", "value": 90.5, "unit": "%"},
      {"measurement": "Kd", "setting": "PKCθC1B wild-type; read-out: PDBu Kd, PKCθ C1B WT, mean ± S.E.M. of triplicate independent experiments", "value": "0.39 ± 0.2", "unit": "nM"},
      {"measurement": "PDBu binding at 50% PS relative to the level at 100% PS", "setting": "PKCθC1B Y239A; PS/PC mixture, total phospholipid 100 μg/ml, Y239A", "value": 130.7, "unit": "%"},
      {"measurement": "PS percentage giving maximal [3H]PDBu binding", "setting": "PKCθC1B Y239A; PS/PC mixtures, Y239A, decrease at 100% PS", "value": "50–75%"},
      {"measurement": "reduction in binding affinity compared with the wild-type", "setting": "PKCθC1B Y239A; Y239A vs wild-type PKCθC1B (Kd for PDBu, Ki for DOG/SAG)", "value": "8.51 fold and 9 fold"},
      {"measurement": "Kd", "setting": "PKCθC1B Y239A; read-out: PDBu Kd, PKCθ C1B Y239A, mean ± S.E.M.", "value": "3.32 ± 0.34", "unit": "nM"},
      {"measurement": "reduction in affinity for PDBu compared with the wild-type", "setting": "PKCδC1B W252G", "value": 31, "unit": "fold"},
      {"measurement": "effect of mutation on strong binding of PDBu", "setting": "PKCδC1B L255D", "value": "completely abolished"},
      {"measurement": "binding affinity compared with the wild-type", "setting": "PKCδC1B L250K; in the absence of the PS", "value": "remained almost the same"},
      {"measurement": "effect on PDBu binding compared with the wild-type", "setting": "PKCδC1B L250K; in the presence of PS", "value": 3, "unit": "fold"},
      {"measurement": "reduction in the binding affinity compared with the wild-type", "setting": "PKCδC1B Y238G", "value": 60, "unit": "fold"},
      {"measurement": "reduction in binding affinity compared with the wild-type", "setting": "PKCθC1B L255G; L255G vs wild-type PKCθC1B (Kd for PDBu, Ki for DOG/SAG)", "value": "11.4 fold and 11 fold"},
      {"measurement": "PDBu binding at 50% PS relative to the level at 100% PS", "setting": "PKCθC1B L255G; PS/PC mixture, total phospholipid 100 μg/ml, L255G", "value": 92.8, "unit": "%"},
      {"measurement": "PS percentage giving maximal [3H]PDBu binding", "setting": "PKCθC1B L255G; PS/PC mixtures, L255G, decrease at 100% PS", "value": "50–75%"},
      {"measurement": "Kd", "setting": "PKCθC1B L255G; read-out: PDBu Kd, PKCθ C1B L255G, mean ± S.E.M.", "value": "4.44 ± 0.56", "unit": "nM"},
      {"measurement": "effect of mutation on strong binding of PDBu", "setting": "PKCδC1B L250D", "value": "completely abolished"},
      {"measurement": "reduction in PDBu binding", "setting": "PKCδC1B L255K; in the absence of lipid", "value": 2.9, "unit": "fold"},
      {"measurement": "reduction in PDBu binding", "setting": "PKCδC1B L255K; in the presence of lipid", "value": 250, "unit": "fold"},
      {"measurement": "PDBu binding at 50% PS relative to the level at 100% PS", "setting": "PKCθC1B Q258G; PS/PC mixture, total phospholipid 100 μg/ml, Q258G", "value": 85.7, "unit": "%"},
      {"measurement": "reduction in binding affinity compared with the wild-type", "setting": "PKCθC1B Q258G; Q258G vs wild-type PKCθC1B (Kd for PDBu, Ki for DOG/SAG)", "value": 1720, "unit": "fold"},
      {"measurement": "Kd", "setting": "PKCθC1B Q258G; read-out: PDBu Kd, PKCθ C1B Q258G, mean ± S.E.M.", "value": "670 ± 150", "unit": "nM"},
      {"measurement": "PDBu binding at 50% PS relative to the level at 100% PS", "setting": "PKCθC1B T243A; PS/PC mixture, total phospholipid 100 μg/ml, T243A", "value": 98.2, "unit": "%"},
      {"measurement": "reduction in binding affinity compared with the wild-type", "setting": "PKCθC1B T243A; T243A vs wild-type PKCθC1B (Kd for PDBu, Ki for DOG/SAG)", "value": 1.64, "unit": "fold"},
      {"measurement": "Kd", "setting": "PKCθC1B T243A; read-out: PDBu Kd, PKCθ C1B T243A, mean ± S.E.M.", "value": "0.64 ± 0.06", "unit": "nM"},
      {"measurement": "reduction in PDBu binding", "setting": "PKCδC1B L250R; in the absence of lipid", "value": 6.6, "unit": "fold"},
      {"measurement": "reduction in PDBu binding", "setting": "PKCδC1B L250R; in the presence of lipid", "value": 340, "unit": "fold"}
    ]}
  ]
}
